Measured values as given in ChEMBL document CHEMBL4177671, “Selenium-containing analogues of WC-9 are extremely potent inhibitors of Trypanosoma cruzi proliferation” (Bioorg Med Chem, 2017).

Key:
Trypanosoma cruzi = experiment: Antitrypanosomal activity against tdTomato red labeled trypomastigote stage of Trypanosoma cruzi infected in gamma-irradiated African green monkey Vero cells after 3 days by fluorescence assay; assay type: functional; details: light or radiation study, 72 h, read-out: ED50 (the source's name)
Method in brief: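 Vero cells, gamma-irradiated at 2,000 Rads, were seeded at 3.4×10^4 per well in RPMI with 10% FBS and incubated overnight at 35 °C, 7% CO2. They were infected with 3.4×10^5 CL-strain tdTomato trypomastigotes per well for 5 h, then washed. Serial dilutions of 1.56–25 μM were run in quadruplicate, with benznidazole at 0.39–6.25 μM. Fluorescence was read at day 3. ED50 was obtained by non-linear regression.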

[1] = Cytotoxicity against African green monkey Vero cells after 3 to 4 days by Alamar Blue dye-based spectrophotometric method; assay type: cell-based; details: chlorocebus sabaeus, read-out: ED50 (the source's name)
Method in brief: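 Vero cell cytotoxicity was measured by Alamar Blue assay following a previously described method.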

[2] = Selectivity index, ratio of ED50 for African green monkey Vero cells to ED50 for Trypanosoma cruzi; assay type: toxicity; details: Vero cells versus Trypanosoma cruzi, read-out: Ratio ED50
Method in brief: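 Calculated as ED50 for Vero cytotoxicity divided by ED50 for the parasite.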

Toxoplasma gondii = experiment: Antiparasitic activity against tachyzoite stage of Toxoplasma gondii expressing red fluorescent protein infected in gamma-irradiated African green monkey Vero cells by fluorescence assay; assay type: functional; details: light or radiation study, read-out: ED50 (the source's name)
Method in brief: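 Tachyzoites expressing red fluorescent protein, assayed per an earlier method with published modifications. Plates were read with lids on, bottom read, excitation 544 nm and emission 590 nm. Values are the mean of one experiment carried out in triplicate.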

Row | SMILES | EC50 (Trypanosoma cruzi) [µM] | CC50 [1] [µM] | selectivity ratio [2] | EC50 (Toxoplasma gondii) [µM]
1 | O=[N+]([O-])c1ccc(Oc2cccc(Br)c2)cc1 | > 100 |  |  | 
2 | N#C[Se]CC1Cc2ccc(Oc3ccccc3)cc2O1 (racemic) | 0.12 | > 125 | > 1040 | 
3 | N#C[Se]CCOc1ccc(Oc2cccc(F)c2)cc1 | 0.085 | 153 | 1800 | 
4 | N#C[Se]CC1Cc2c(Oc3ccccc3)cccc2O1 (racemic) | 0.407 | > 125 | > 307 | 
5 | N#C[Se]CCOc1ccc(I)cc1 | > 10 | > 50 |  | 
6 | N#C[Se]CCOc1cccc(Oc2ccccc2)c1 | 0.085 | > 150 | > 1760 | 2.87
7 | N#CSCC1Cc2cc(Oc3ccccc3)ccc2O1 (stereo not drawn) | 5.99 | > 62.5 | > 10.4 | > 10
8 | O=C(Cn1ccnc1[N+](=O)[O-])NCc1ccccc1 [BENZNIDAZOLE] | 1.5 |  |  | 
9 | N#C[Se]CC1Cc2cc(Oc3ccccc3)ccc2O1 (racemic) | 0.083 | > 125 | > 1500 | 
10 | N#CSCc1cc2cc(Oc3ccccc3)ccc2o1 | 5.19 |  |  | 
11 | N#CSCCOc1ccc(Sc2ccccc2)cc1 | 5.73 | > 62.5 | > 10.9 | 4.58
12 | N#C[Se]CCOc1cccc(I)c1 | 5.44 | > 62.5 | > 11.5 | 
13 | N#COCCOc1ccc(Oc2ccccc2)cc1 | > 10 |  |  | 
14 | O=P(O)(O)C(CNCCOc1ccccc1)P(=O)(O)O | 5.69 |  |  | 
15 | N#C[Se]CCOc1cccc(Oc2ccc(F)cc2)c1 | 0.099 | > 125 | > 1260 | 
16 | N#C[Se]CCOc1ccc(Cl)cc1Cl | 1.38 | > 62.5 | > 45.3 | 
17 | NC(=O)OCCOc1ccc(Oc2ccccc2)cc1 | > 10 |  |  | 
18 | N#C[Se]CCOc1cccc(Oc2ccc(Cl)cc2)c1 | 0.114 | > 125 | > 1100 | 
19 | N#C[Se]CCOc1cccc(Oc2ccccc2F)c1 | 0.126 | 140 | 1110 | 
20 | N#C[Se]CCOc1cccc(Oc2cccc(F)c2)c1 | 0.075 | > 62.5 | > 833 | 
21 | N#CSCCOc1cccc(Sc2ccccc2)c1 | > 10 | > 50 |  | 3.58
22 | N#C[Se]CCOc1ccc(Oc2ccccc2)cc1 | 0.109 | > 100 | > 917 | 3.7
23 | N#CSCCOc1ccc(Oc2ccccc2)cc1 | 5 | 82.6 |  | 4.8
24 | N#C[Se]CCOc1ccc(Oc2ccc(F)cc2)cc1 | 0.271 | 122 |  | 
25 | CCOP(=O)(OCC)C(CNCCOc1ccccc1)P(=O)(OCC)OCC | 5.38 |  |  | 
